Experimental data as given in ChEMBL document CHEMBL3351820, “Development of novel membrane active lipidated peptidomimetics active against drug resistant clinical isolates” (Bioorg Med Chem, 2014).
In brackets after ≈: the same amount, converted by molar mass. Where a SMILES comes first, the peptide text is derived from it. [ ]: non-standard residue; d: D form. The star is where a group is joined. Palmitoyl = CCCCCCCCCCCCCCCC(=O)*; 3Abz = Nc1cccc(C(=O)O)c1; Orn = NCCC[CH](N)C(=O)O

What was measured:
Candida albicans [1] = assay: Antifungal activity against fluconazole-resistant Candida albicans PGI/ DML0109 clinical isolate after 48 to 72 hrs by M27-A method; format: functional
In short: (§1)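 Fungi at 2.5×10^3 cfu/mL in RPMI 1640 (L-glutamine, no glucose or NaHCO3, pH 7.0 with 0.165 M MOPS). Mixed 1:1 with serial 2-fold dilutions in water, incubated at 37 °C with shaking, 24 h for A. fumigatus and 48–72 h for C. albicans. Growth read by absorbance at 600 nm. MIC taken as the lowest concentration with no growth.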

Escherichia coli [2] = assay: Antibacterial activity against Escherichia coli MTCC 0723 after 18 hrs by micro dilution broth assay; format: functional; settings: MTCC 0723, 18 h
In short: (§2)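 Broth microdilution (modified CLSI): mid-log inoculum at 10^5 CFU/mL in Mueller-Hinton broth; serial 2-fold dilutions of sample in 0.001% acetic acid with 0.2% BSA added. Incubated overnight at 37 °C with agitation; A600 read at 18 h. Drug-free culture and uninoculated broth as controls; triplicate.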

Aspergillus niger = assay: Antifungal activity against Aspergillus niger ATCC 64028 after 24 hrs by M27-A method; format: functional; settings: ATCC 64028, 24 h
In short: (§3)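 Fungi at 2.5×10^3 cfu/mL in RPMI 1640 (L-glutamine, no glucose or NaHCO3, buffered pH 7.0 with 0.165 M MOPS), mixed 1:1 with serial 2-fold aqueous dilutions. Incubated at 37 °C with shaking, 24 h for Aspergillus, 48-72 h for Candida and Cryptococcus; A600 read. MIC taken as lowest concentration with no growth.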

Escherichia coli [3] = assay: Antibacterial activity against imipenem-resistant Escherichia coli PGI/ DML02292 clinical isolate after 18 hrs by micro dilution broth assay; format: functional; settings: PGI/ DML02292, 18 h
Pseudomonas aeruginosa = assay: Antibacterial activity against Pseudomonas aeruginosa MTCC 2295 after 18 hrs by micro dilution broth assay; format: functional; settings: MTCC 2295, 18 h; in short: as §2
[4] = Therapeutic index, ratio of HC50 for human RBCs to MIC for Staphylococcus aureus MTCC 3160; settings: red blood cells (RBCs), read-out: TI
Bacillus subtilis = assay: Antibacterial activity against Bacillus subtilis MTCC 2763 after 18 hrs by micro dilution broth assay; format: functional; settings: MTCC 2763, 18 h; in short: as §2
Aspergillus fumigatus [5] = assay: Antifungal activity against Aspergillus fumigatus ATCC 42203 after 24 hrs by M27-A method; format: functional; settings: ATCC 42203, 24 h; in short: as §3
Cryptococcus neoformans = assay: Antifungal activity against Cryptococcus neoformans ATCC 2344 after 48 to 72 hrs by M27-A method; format: functional; in short: as §3
[6] = Therapeutic index, ratio of HC50 for human RBCs to MIC for Escherichia coli MTCC 0723; settings: red blood cells (RBCs), read-out: TI
[7] = Hemolytic activity in human RBCs; format: ADME, cell-based, Erythrocyte; settings: red blood cells (RBCs)
In short: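 Washed fresh human erythrocytes, 4% (v/v) in PBS (35 mM phosphate, 150 mM NaCl, pH 7.2), mixed 1:1 with 2-fold dilutions in PBS. Incubated 1 h at 37 °C without agitation, then centrifuged at 1000 g for 5 min. Supernatant hemoglobin read at 440 nm; % hemolysis = 100(A−A0)/(At−A0).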

Candida albicans [8] = assay: Antifungal activity against Candida albicans ATCC 24433 after 48 to 72 hrs by M27-A method; format: functional; in short: as §3
Aspergillus fumigatus [9] = assay: Antifungal activity against fluconazole-resistant Aspergillus fumigatus IGMC/LM1/0336 after 24 hrs by M27-A method; format: functional; settings: IGMC/LM1/0336, 24 h; in short: as §1
Staphylococcus aureus [10] = assay: Antibacterial activity against Staphylococcus aureus MTCC 3160 after 18 hrs by micro dilution broth assay; format: functional; settings: MTCC 3160, 18 h; in short: as §2
Staphylococcus aureus [11] = assay: Antibacterial activity against methicillin-resistant Staphylococcus aureus PGI/ DML03149 clinical isolate after 18 hrs by micro dilution broth assay; format: functional; settings: PGI/ DML03149, 18 h

CCCCCCCCCCCC(=O)Nc1cccc(C(=O)NC(CCCN)C(=O)NC(CCCN)C(=O)NC(CCCN)C(N)=O)c1 (centres undefined)
MIC (Candida albicans [1]): 15 µg/mL (≈ 22.7 µM) | MIC (Escherichia coli [2]): 12.5 µg/mL (≈ 18.9 µM) | MIC (Aspergillus niger): 15 µg/mL (≈ 22.7 µM) | MIC (Escherichia coli [3]): 10.5 µg/mL (≈ 15.9 µM) | MIC (Pseudomonas aeruginosa): 4.5 µg/mL (≈ 6.81 µM) | selectivity ratio [4]: 144 | MIC (Bacillus subtilis): 100 µg/mL (≈ 151 µM) | MIC (Aspergillus fumigatus [5]): 10 µg/mL (≈ 15.1 µM) | MIC (Cryptococcus neoformans): 12.5 µg/mL (≈ 18.9 µM) | selectivity ratio [6]: 72 | HC50 [7]: 900 µg/mL | MIC (Candida albicans [8]): 15.5 µg/mL (≈ 23.5 µM) | MIC (Aspergillus fumigatus [9]): 12.5 µg/mL (≈ 18.9 µM) | MIC (Staphylococcus aureus [10]): 6.25 µg/mL (≈ 9.46 µM) | MIC (Staphylococcus aureus [11]): 12 µg/mL (≈ 18.2 µM)

O=C(O)c1cn(C2CC2)c2cc(N3CCNCC3)c(F)cc2c1=O [CIPROFLOXACIN]
MIC (Pseudomonas aeruginosa): 0.3 µg/mL (≈ 0.905 µM) | MIC (Bacillus subtilis): 0.5 µg/mL (≈ 1.51 µM) | MIC (Staphylococcus aureus [10]): 0.2 µg/mL (≈ 0.604 µM)

CCCCCCCCCCCCCCCC(=O)Nc1cccc(C(=O)NC(CCCN)C(=O)NC(CCCN)C(=O)NC(CCCN)C(=O)NC(CCCN)C(N)=O)c1 (centres undefined) ({Palmitoyl-3Abz}-[Orn][Orn][Orn][Orn]-NH2; configuration not given here)
MIC (Candida albicans [1]): 3.5 µg/mL (≈ 4.21 µM) | MIC (Escherichia coli [2]): 2 µg/mL (≈ 2.41 µM) | MIC (Aspergillus niger): 3.1 µg/mL (≈ 3.73 µM) | MIC (Escherichia coli [3]): 3.5 µg/mL (≈ 4.21 µM) | MIC (Pseudomonas aeruginosa): 3.1 µg/mL (≈ 3.73 µM) | selectivity ratio [4]: 117 | MIC (Bacillus subtilis): 20 µg/mL (≈ 24.1 µM) | MIC (Aspergillus fumigatus [5]): 1.5 µg/mL (≈ 1.8 µM) | MIC (Cryptococcus neoformans): 5 µg/mL (≈ 6.02 µM) | selectivity ratio [6]: 175 | HC50 [7]: 350 µg/mL | MIC (Candida albicans [8]): 2 µg/mL (≈ 2.41 µM) | MIC (Aspergillus fumigatus [9]): 3.5 µg/mL (≈ 4.21 µM) | MIC (Staphylococcus aureus [10]): 3 µg/mL (≈ 3.61 µM) | MIC (Staphylococcus aureus [11]): 5 µg/mL (≈ 6.02 µM)

C[C@@H]1[C@H](O)[C@@H](C)/C=C/C=C/C=C/C=C/C=C/C=C/C=C/[C@H](O[C@@H]2O[C@H](C)[C@@H](O)[C@H](N)[C@@H]2O)C[C@@H]2O[C@](O)(C[C@@H](O)C[C@@H](O)[C@H](O)CC[C@@H](O)C[C@@H](O)CC(=O)O[C@H]1C)C[C@H](O)[C@H]2C(=O)O [AMPHOTERICIN B]
MIC (Candida albicans [1]): 0.7 µg/mL (≈ 0.758 µM) | MIC (Aspergillus niger): 0.5 µg/mL (≈ 0.541 µM) | MIC (Aspergillus fumigatus [5]): 0.3 µg/mL (≈ 0.325 µM) | MIC (Cryptococcus neoformans): 0.3 µg/mL (≈ 0.325 µM) | MIC (Candida albicans [8]): 0.5 µg/mL (≈ 0.541 µM) | MIC (Aspergillus fumigatus [9]): 0.9 µg/mL (≈ 0.974 µM)

CCCCCCCCCCCCCCCC(=O)Nc1cccc(C(=O)NC(CCCN)C(=O)NC(CCCN)C(=O)NC(CCCN)C(N)=O)c1 (centres undefined)
MIC (Candida albicans [1]): 3.5 µg/mL (≈ 4.88 µM) | MIC (Escherichia coli [2]): 3.5 µg/mL (≈ 4.88 µM) | MIC (Aspergillus niger): 4.25 µg/mL (≈ 5.93 µM) | MIC (Escherichia coli [3]): 4.5 µg/mL (≈ 6.28 µM) | MIC (Pseudomonas aeruginosa): 5.5 µg/mL (≈ 7.67 µM) | selectivity ratio [4]: 90 | MIC (Bacillus subtilis): 20 µg/mL (≈ 27.9 µM) | MIC (Aspergillus fumigatus [5]): 3.5 µg/mL (≈ 4.88 µM) | MIC (Cryptococcus neoformans): 3.5 µg/mL (≈ 4.88 µM) | selectivity ratio [6]: 129 | HC50 [7]: 450 µg/mL | MIC (Candida albicans [8]): 3 µg/mL (≈ 4.18 µM) | MIC (Aspergillus fumigatus [9]): 5 µg/mL (≈ 6.97 µM) | MIC (Staphylococcus aureus [10]): 5 µg/mL (≈ 6.97 µM) | MIC (Staphylococcus aureus [11]): 5 µg/mL (≈ 6.97 µM)
